In ChEMBL document CHEMBL4138188, “Eurycomalactone Inhibits Expression of Endothelial Adhesion Molecules at a Post-Transcriptional Level” (J Nat Prod, 2017):
Activity calls are given as the source filed them. The rule behind the calls is not given here.

Experiments:
[1] = Effect on basal VCAM-1 expression level in HUVECtert at 0.5 to 10 uM incubated for 30 mins by flow cytometry; type: ADME; details: human, 0.5 h
In short: (§1)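 Unstimulated HUVECtert treated with 0.5−10 μM test agent without TNFα; surface VCAM-1, ICAM-1 or E-selectin stained with FITC-labelled antibodies and read by flow cytometry.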

Homo sapiens [2] = species: Homo sapiens; assay: (§2) Inhibition of NF-kappaB in HUVECtert assessed as reduction in TNFalpha-induced E-selectin expression level pretreated for 30 mins followed by TNFalpha stimulation measured after 5 hrs by flow cytometry
In short: (§3)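 FITC-antibody surface staining, flow cytometry; expression relative to TNFα-stimulated control. Parthenolide 10 μM as positive control; means ± SD, n = 3, one-way ANOVA/Dunnett versus vehicle.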

[3] = as §2; design: species or system Homo sapiens; in short: as §3
[4] = Effect on basal ICAM-1 expression level in HUVECtert at 0.5 to 10 uM incubated for 30 mins by flow cytometry; type: ADME; details: human, 0.5 h; in short: as §1
Homo sapiens [5] = species: Homo sapiens; assay: Cytotoxicity against HUVECtert assessed as reduction in cell viability after 18 hrs by resazurin dye based fluorescence assay; type: functional
In short: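 HUVECtert (passage ≤15) seeded on gelatin-coated wells, grown 48 h, then exposed to test agent or 0.1% DMSO vehicle, with or without TNFα; digitonin 100 μg/mL as positive control. After 18 h, supernatant removed, cells washed, then 2 h with 10 μg/mL resazurin in PBS; metabolic conversion read relative to vehicle.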

Homo sapiens [6] = species: Homo sapiens; assay: Inhibition of de novo protein synthesis in HUVECtert at 2 to 5 uM after 30 mins by Click-iT OPP/Alexa fluor 488 picolyl azide reagent based flow cytometry; type: functional
In short: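 HUVECtert (1 × 10^6 cells in tubes) exposed 30 min to agent (2 or 5 μM; cycloheximide 1−35 μM) or vehicle, then 20 μM OPP 30 min; fixed, permeabilised, Alexa 488 click-labelled in Tris buffer pH 7.4; FL-1 flow cytometry relative to control; n = 3, one-way ANOVA/Dunnett.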

Homo sapiens [7] = species: Homo sapiens; assay: Inhibition of NF-kappaB in HUVECtert assessed as reduction in TNFalpha-induced ICAM-1 mRNA expression level at 0.5 to 5 uM pretreated for 30 mins followed by TNFalpha stimulation measured after 4 hrs by qRT-PCR analysis
Homo sapiens [8] = species: Homo sapiens; assay: Reduction in survivin level in HUVECtert at 2 uM measured up to 480 mins by Western blot analysis; type: functional
In short: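 HUVECtert treated with 1 μM cycloheximide, 2 μM agent, vehicle, or left untreated for a time course; cyclin D1 or survivin by Western blot, actin loading control; means ± SD of three blots, one-way ANOVA/Dunnett versus untreated.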

Homo sapiens [9] = species: Homo sapiens; assay: (§4) Inhibition of NF-kappaB in HUVECtert assessed as reduction in TNFalpha-induced VCAM-1 expression level pretreated for 30 mins followed by TNFalpha stimulation measured after 18 hrs by flow cytometry; in short: as §3
[10] = as §4; design: species or system Homo sapiens; in short: as §3
[11] = target: T1, Inhibitor of nuclear factor kappa-B kinase subunit beta (Homo sapiens) (UniProt O14920); assay: Inhibition of IKKbeta phosphorylation level in TNFalpha-stimulated HUVECtert at 2 uM pretreated for 30 mins followed by TNFalpha stimulation measured after 5 to 15 mins by Western blot analysis
T1 sequence (whole entry): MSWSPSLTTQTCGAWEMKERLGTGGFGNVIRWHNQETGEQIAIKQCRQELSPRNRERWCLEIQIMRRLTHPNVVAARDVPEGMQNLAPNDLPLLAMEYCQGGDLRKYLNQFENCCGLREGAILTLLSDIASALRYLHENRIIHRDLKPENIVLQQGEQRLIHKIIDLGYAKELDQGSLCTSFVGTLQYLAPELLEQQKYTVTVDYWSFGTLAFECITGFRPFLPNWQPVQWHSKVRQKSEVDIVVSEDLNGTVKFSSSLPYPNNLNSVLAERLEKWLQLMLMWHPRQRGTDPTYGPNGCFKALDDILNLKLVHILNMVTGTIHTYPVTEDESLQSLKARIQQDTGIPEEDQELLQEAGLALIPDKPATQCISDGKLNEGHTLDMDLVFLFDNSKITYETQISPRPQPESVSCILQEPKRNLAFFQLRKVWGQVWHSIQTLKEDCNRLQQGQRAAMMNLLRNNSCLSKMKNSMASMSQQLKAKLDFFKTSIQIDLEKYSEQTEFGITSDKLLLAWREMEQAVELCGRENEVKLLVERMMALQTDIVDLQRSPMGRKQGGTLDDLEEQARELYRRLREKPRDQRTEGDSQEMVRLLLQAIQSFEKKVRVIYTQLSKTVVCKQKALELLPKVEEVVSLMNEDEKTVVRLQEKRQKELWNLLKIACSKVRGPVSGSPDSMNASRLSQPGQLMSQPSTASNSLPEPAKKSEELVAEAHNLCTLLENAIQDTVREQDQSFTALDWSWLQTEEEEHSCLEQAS
In short: (§5)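 HUVECtert on gelatin-coated dishes pretreated with 2 μM agent or 0.1% DMSO, then TNFα 10 ng/mL; p-IKKα/β, p-IκBα and total IκBα immunoblotted at 5 or 15 min post-stimulation, actin loading control; means ± SD, n = 3, one-way ANOVA/Dunnett.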

Homo sapiens [12] = species: Homo sapiens; assay: Reduction in cyclin A level in HUVECtert at 2 uM after 8 hrs by Western blot analysis; type: functional
Homo sapiens [13] = species: Homo sapiens; assay: Inhibition of NF-kappaB in HUVECtert assessed as reduction in TNFalpha-induced VCAM-1 mRNA expression level at 5 uM pretreated for 30 mins followed by TNFalpha stimulation measured after 4 hrs by qRT-PCR analysis
[14] = target: T2, NF-kappa-B inhibitor alpha (Homo sapiens) (UniProt P25963); assay: Inhibition of IkappaBalpha degradation in TNFalpha-stimulated HUVECtert at 2 uM pretreated for 30 mins followed by TNFalpha stimulation measured after 5 to 15 mins by Western blot analysis; in short: as §5
T2 sequence (whole entry): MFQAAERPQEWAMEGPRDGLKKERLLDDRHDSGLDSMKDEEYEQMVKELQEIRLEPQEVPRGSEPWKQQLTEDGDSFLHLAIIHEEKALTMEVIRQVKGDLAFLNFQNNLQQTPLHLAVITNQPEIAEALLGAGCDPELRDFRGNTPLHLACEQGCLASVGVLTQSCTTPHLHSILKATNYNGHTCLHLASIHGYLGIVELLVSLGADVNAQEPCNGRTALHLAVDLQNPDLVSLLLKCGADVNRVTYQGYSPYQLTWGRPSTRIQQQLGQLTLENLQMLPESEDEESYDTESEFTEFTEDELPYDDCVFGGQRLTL

CC1=CC(=O)[C@@H](O)[C@@]2(C)[C@H]1CC(=O)[C@@]1(C)[C@H]3C(=O)O[C@H]([C@@H]3C)[C@H](O)[C@@H]12 [EURYCOMALACTONE]
Activity [1]: Non-Toxic
inhibition (Homo sapiens [2]): Dose-dependent effect
IC50 [3]: 560 nM
Activity [4]: Non-Toxic
Activity (Homo sapiens [5]): inactive
inhibition (Homo sapiens [6]): Active
inhibition (Homo sapiens [7]): inactive
Activity (Homo sapiens [8]): inactive
inhibition (Homo sapiens [9]): Dose-dependent effect
IC50 [10]: 540 nM
inhibition [11]: inactive
Activity (Homo sapiens [12]): inactive
inhibition (Homo sapiens [13]): Active
inhibition [14]: inactive
